# Measured values published in ChEMBL document CHEMBL2169772, “Discovery of (2S)-1-[4-(2-{6-amino-8-[(6-bromo-1,3-benzodioxol-5-yl)sulfanyl]-9H-purin-9-yl}ethyl)piperidin-1-yl]-2-hydroxypropan-1-one (MPC-3100), a purine-based Hsp90 inhibitor” (J Med Chem, 2012).
# pIC50: −log10 of the molar value.
# Key:
# [1] = AUC in Swiss nude mouse at 100 mg/kg, po by LC-ESI-MS/MS method; assay type: ADME, organism-based; parameters: dose 100 mg/kg, route oral; settings: plasma
# Method in brief: (§1)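 Single oral gavage in mice, vehicle 40% Captisol in phosphate buffer. EDTA plasma from cardiac puncture. Acetonitrile precipitation with internal standard, then LC-ESI-MS/MS quantitation against a 10–10 000 ng/mL standard curve. Cmax and AUC by noncompartmental analysis.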
# Heat shock protein HSP90 [2] = target: T1, Heat shock protein HSP90 (Homo sapiens, UniProt P07900+P08238); assay: Inhibition of human HSP90 using BODIPY labelled geldanamycin as substrate by fluorescence polarization assay; assay type: protein assay
# [3] = AUC in Swiss nude mouse at 2.5 mg/kg, iv by LC-ESI-MS/MS method; assay type: ADME, organism-based; parameters: dose 2.5 mg/kg, route intravenous; settings: plasma
# Method in brief: (§2)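 Intravenous dose in mice, vehicle DMA/PEG300/EtOH/H2O 3/40/12/45. Sampling at 5, 15, 30, 60, 120, 240, 480 and 720 min, three or five animals per time point. Cardiac-puncture EDTA plasma. Acetonitrile protein precipitation with internal standard, then LC-ESI-MS/MS (10–10 000 ng/mL curve). Parameters by noncompartmental fit.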
# Mus musculus [4] = assay: Hepatic clearance in Swiss nude mouse at 2.5 mg/kg, iv by LC-ESI-MS/MS method; assay type: ADME, organism-based, Liver; parameters: dose 2.5 mg/kg, route intravenous; settings: in vivo; method in brief: as §2
# [5] = Half life in Swiss nude mouse at 2.5 mg/kg, iv by LC-ESI-MS/MS method; assay type: ADME, organism-based; parameters: dose 2.5 mg/kg, route intravenous; settings: in vivo; method in brief: as §2
# [6] = Tmax in Swiss nude mouse at 10 mg/kg, po by LC-ESI-MS/MS method; assay type: ADME, organism-based; parameters: dose 10 mg/kg, route oral; settings: in vivo
# Method in brief: (§3)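 Mice dosed by oral gavage, vehicle DMA/PEG300/EtOH/H2O (3/40/12/45, v/v/v/v). Blood drawn by cardiac puncture into EDTA plasma. Three or five animals per time point. Plasma precipitated with acetonitrile plus internal standard. Quantified by LC-ESI-MS/MS against a 10–10 000 ng/mL standard curve with QC samples. Noncompartmental analysis.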
# [7] = AUC in Swiss nude mouse at 10 mg/kg, po by LC-ESI-MS/MS method; assay type: ADME, organism-based; parameters: dose 10 mg/kg, route oral; settings: plasma; method in brief: as §3
# [8] = (§4) Metabolic stability in human liver microsomes assessed as percent of residual drug in presence of NADPH incubated for 40 mins by LC-ESI-MS/MS method; assay type: ADME, Microsome; settings: liver microsomes, read-out: Stability
# Method in brief: (§5)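 Test article incubated in duplicate with human liver microsomes (0.5 mg/mL protein) in 100 mM potassium phosphate pH 7.4. Started with 1 mM NADPH. Stopped with acetonitrile at 0, 10, 20 and 40 min. LC-MS/MS peak area at 40 min reported as percent of 0 min. No-NADPH control incubated for 40 min.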
# [9] = Volume of distribution in Swiss nude mouse at 2.5 mg/kg, iv by LC-ESI-MS/MS method; assay type: ADME, organism-based; parameters: dose 2.5 mg/kg, route intravenous; settings: in vivo; method in brief: as §2
# [10] = Cmax in Swiss nude mouse at 100 mg/kg, po by LC-ESI-MS/MS method; assay type: ADME, organism-based; parameters: dose 100 mg/kg, route oral; settings: in vivo; method in brief: as §1
# HCT-116 [11] = assay: Cytotoxicity against human HCT116 cells assessed as inhibition of tumor growth incubated for 72 hrs by luminometry; assay type: functional, cell-based; settings: HCT-116, 72 h
# Method in brief: (§6)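 Cells seeded at 5000 per well in DMEM with 10% serum and left overnight. Compound added from DMSO dilutions (0.4% DMSO final) for 72 h. After 5 min at room temperature, ATPLite two-step lysis and substrate added, 5 min incubation, then luminescence read. Values are the mean of at least two experiments.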
# [12] = Cmax in Swiss nude mouse at 10 mg/kg, po by LC-ESI-MS/MS method; assay type: ADME, organism-based; parameters: dose 10 mg/kg, route oral; settings: in vivo; method in brief: as §3
# Heat shock protein HSP90 [13] = target: T1, Heat shock protein HSP90; assay: Inhibition of human HSP90 in HCT116 cells expressing Her2 gene assessed as degradation of Her2 after 4 hrs by luciferase reporter gene assay; assay type: cell-based; settings: hct-116
# Method in brief: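 HCT116 cells stably transfected with Her2 kinase domain (aa 641–975) fused to firefly luciferase. Seeded at 10 000 per well in DMEM with 10% serum and left overnight. Compound added from DMSO (0.4% final) for 4 h. Steady-Glo added at room temperature for 5 min, then luminescence read.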
# [14] = Oral bioavailability in Swiss nude mouse at 100 mg/kg administered using captisol and phosphate buffer system formulation by LC-ESI-MS/MS method; settings: in vivo
# [15] = Cytotoxicity against human NCI-ADR-RES cells overexpressing P-gp 1 assessed as inhibition of tumor growth incubated for 72 hrs by luminometry; assay type: functional, cell-based; method in brief: as §6
# Mus musculus [16] = assay: Inhibition of HSP90 in mouse liver assessed as induction of HSP70 mRNA expression at 100 mg/kg, po after 6 hrs relative to control; assay type: functional
# [17] = Oral bioavailability in Swiss nude mouse at 10 mg/kg by LC-ESI-MS/MS method; assay type: ADME, organism-based; settings: in vivo; method in brief: as §3
# Liver microsomes = assay: as §4; assay type: ADME, Microsome; settings: microsomes, 40 min; method in brief: as §5
# [18] = Lipophilicity, log P of the compound; assay type: physicochemical; settings: octanol/water
# HCT-116 [19] = assay: Ratio of IC50 for human NCI-ADR-RES cells overexpressing P-gp1 to IC50 for human HCT116 cells; assay type: functional
# [20] = Solubility of compound in phosphate buffer at pH 7.4; assay type: physicochemical
SMILES,AUC [1] [ng·h/mL],IC50 (Heat shock protein HSP90 [2]) [µM],AUC [3] [ng·h/mL],CLH (Mus musculus [4]) [mL/h/kg],half-life [5] [min],Tmax [6] [min],AUC [7] [ng·h/mL],remaining at 40 min [8] [%],Vd [9] [L/kg],Cmax [10] [ng/mL],Cmax [12] [ng/mL],IC50 (Heat shock protein HSP90 [13]) [µM],bioavailability [14] [%],bioavailability [17] [%],pIC50 (Heat shock protein HSP90 [2]),pIC50 (HCT-116 [11]),pIC50 [15],fold change (FC) (Mus musculus [16]),other results
C[C@@H](O)C(=O)N1CCC(CCn2c(Sc3cc4c(cc3Br)OCO4)nc3c(N)ncnc32)CC1,50300,0.11,1650,1513,36,15,2410,58,1.32,8400,1430,0.09,> 50,37,–,6.19,5.48,24,–
Nc1ncnc2c1nc(Sc1cc3c(cc1Br)OCO3)n2CCC1CCN(C(=O)CO)CC1,25100,0.11,574,4359,30,15,1320,54,3,7780,588,0.06,> 50,57,–,6.42,5.70,18,–
CN1[C@@H]2CC[C@H]1CC(CCn1c(Sc3cc4c(cc3Br)OCO4)nc3c(N)ncnc31)C2 (some centres undefined),–,–,–,–,–,–,–,–,–,–,–,–,–,–,–,–,–,–,Stability (Liver microsomes): Unstable
Nc1ncnc2c1nc(Sc1cc3c(cc1Br)OCO3)n2CCC1CCN(C=O)CC1,63900,0.15,1320,1899,30,60,1810,17,1.45,10900,354,0.07,> 50,35,–,6.37,5.55,47,logP [18]: 3.42
Nc1ncnc2c1nc(Sc1cc3c(cc1Br)OCCO3)n2CCC1CCN(C=O)CC1,38000,0.06,967,2585,16.8,60,1180,42,1.05,8540,312,0.049,> 50,30,–,6.17,5.68,2.3,–
CC(C)N1CCC(CCn2c(Sc3cc4c(cc3Br)OCO4)nc3c(N)ncnc32)CC1,–,0.9,–,–,–,–,–,–,–,–,–,0.32,–,–,–,5.59,5.14,–,Ratio IC50 (HCT-116 [19]): 2
C[C@H](O)C(=O)N1CCC(CCn2c(Sc3cc4c(cc3Br)OCCO4)nc3c(N)ncnc32)CC1,40400,0.15,1460,1712,25.8,30,1190,45,1.07,11600,564,0.074,> 50,20,–,6.33,5.19,3.2,–
Nc1ncnc2c1nc(Sc1cc3c(cc1Br)OCO3)n2CCC1C[C@H]2CC[C@@H](C1)O2 (some centres undefined),–,–,–,–,–,–,–,–,–,–,–,–,–,–,–,–,–,–,Stability (Liver microsomes): Unstable
Nc1ncnc2c1nc(Sc1cc3c(cc1Br)OCCO3)n2CCC1CCN(C(=O)CO)CC1,18200,0.09,517,4833,51,15,702,45,5.93,7530,55,0.04,> 50,34,–,6.09,5.00,1.7,–

# Continued, in another order:
AUC [1] [ng·h/mL],IC50 (Heat shock protein HSP90 [2]) [µM],AUC [3] [ng·h/mL],CLH (Mus musculus [4]) [mL/h/kg],half-life [5] [min],Tmax [6] [min],AUC [7] [ng·h/mL],remaining at 40 min [8] [%],Vd [9] [L/kg],Cmax [10] [ng/mL],Cmax [12] [ng/mL],IC50 (Heat shock protein HSP90 [13]) [µM],bioavailability [14] [%],bioavailability [17] [%],pIC50 (Heat shock protein HSP90 [2]),SMILES,pIC50 (HCT-116 [11]),pIC50 [15],fold change (FC) (Mus musculus [16]),other results
32600,0.11,1530,1639,36,60,1960,35,1.35,9300,1180,0.069,> 50,32,–,C[C@@H](O)C(=O)N1CCC(CCn2c(Sc3cc4c(cc3Br)OCCO4)nc3c(N)ncnc32)CC1,6.04,5.01,3.8,–
–,0.08,–,–,–,–,–,75,–,–,–,–,–,0.4,–,Nc1ncnc2c1nc(Sc1cc3c(cc1Br)OCO3)n2CCC(N)C1CC1 (centres undefined),–,–,–,solubility [20]: > 100 µM
–,–,–,–,–,–,–,0,–,–,–,–,–,–,< 5.30,Nc1ncnc2c1nc(Sc1cc3c(cc1Br)OC(F)(F)O3)n2CCC1CCN(C=O)CC1,–,–,–,logP [18]: 4.82
